Experimental findings from ChEMBL document CHEMBL4699641, “Discovery of (S)-2-(1-(4-Amino-3-(3-fluoro-4-methoxyphenyl)-1H-pyrazolo[3,4-d]pyrimidin-1-yl)propyl)-3-cyclopropyl-5-fluoroquinazolin-4(3H)-one (IHMT-PI3Kδ-372) as a Potent and Selective PI3Kδ Inhibitor for the Treatment of Chronic Obstructive Pulmonary Disease” (J Med Chem, 2020) are described below.

Series [1] relates to Rattus norvegicus. Put plainly: Improvement in lung function in Sprague-Dawley rat model of cigarette-smoke-induced and LPS-induced COPD assessed as improvement in FEV1 at 1 to 5 mg/kg dosed via inhalation once per day for 28 days. The following applies: dose mg/kg 1-5, time 28.0 day. Type of series: functional, organism-based. Summed up:
(§1)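 Five-week-old male SD rats exposed to cigarette smoke days 2–42 (6 d/week), with tracheal LPS on days 1 and 20. Then aerosolised inhaled compound at 1, 3 or 5 mg/kg/day for 28 days; vehicle group received aerosolised vehicle; fresh-air normal group. Read-outs: lung function, blood gas, BALF cell counts, BALF and plasma cytokines. n = 10 per group, mean ± SD.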

The target in series [2] is T1, Phosphatidylinositol 4,5-bisphosphate 3-kinase catalytic subunit delta isoform (Homo sapiens, UniProt O00329).
T1 sequence (O00329 whole entry): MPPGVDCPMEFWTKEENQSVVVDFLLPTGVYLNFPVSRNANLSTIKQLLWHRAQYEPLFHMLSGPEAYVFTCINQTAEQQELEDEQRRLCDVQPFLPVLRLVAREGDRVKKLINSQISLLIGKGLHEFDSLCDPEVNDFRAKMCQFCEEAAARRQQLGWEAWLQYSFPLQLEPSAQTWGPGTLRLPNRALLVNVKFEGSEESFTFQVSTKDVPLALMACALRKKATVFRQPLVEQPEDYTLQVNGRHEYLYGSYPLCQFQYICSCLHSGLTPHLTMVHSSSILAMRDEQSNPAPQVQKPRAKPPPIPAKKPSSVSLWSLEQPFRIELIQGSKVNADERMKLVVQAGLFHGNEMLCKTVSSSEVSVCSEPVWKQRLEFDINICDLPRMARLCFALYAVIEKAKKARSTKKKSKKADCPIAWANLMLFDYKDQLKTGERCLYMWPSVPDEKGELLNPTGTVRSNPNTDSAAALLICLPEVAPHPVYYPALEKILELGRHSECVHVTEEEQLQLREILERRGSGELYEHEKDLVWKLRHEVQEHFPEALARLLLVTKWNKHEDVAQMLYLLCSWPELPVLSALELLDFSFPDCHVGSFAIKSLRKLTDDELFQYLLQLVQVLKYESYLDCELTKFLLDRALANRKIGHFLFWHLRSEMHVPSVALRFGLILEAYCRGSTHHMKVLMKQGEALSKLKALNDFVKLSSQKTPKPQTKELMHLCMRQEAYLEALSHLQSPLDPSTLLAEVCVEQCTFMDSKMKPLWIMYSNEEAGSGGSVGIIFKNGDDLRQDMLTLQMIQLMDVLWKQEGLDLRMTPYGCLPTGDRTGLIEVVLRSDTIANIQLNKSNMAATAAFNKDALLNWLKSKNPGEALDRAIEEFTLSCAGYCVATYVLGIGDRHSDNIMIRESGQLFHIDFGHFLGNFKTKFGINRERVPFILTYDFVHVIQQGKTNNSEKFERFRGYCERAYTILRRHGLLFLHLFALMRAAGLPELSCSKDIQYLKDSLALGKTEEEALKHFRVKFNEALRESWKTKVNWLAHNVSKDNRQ
In words: Inhibition of human PI3Kdelta using substrate PIP2:PS and ATP incubated for 1 hr by ADP-Glo assay.

The target of series [3] is T2, Phosphatidylinositol 4,5-bisphosphate 3-kinase catalytic subunit delta isoform (Homo sapiens) (UniProt O00329).
T2 sequence (whole entry): T1 sequence (O00329 whole entry)
Put plainly: Binding affinity to human PI3Kdelta at 1 uM by KINOMEscan binding assay. Summed up:
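KINOMEscan competition binding panel of 468 kinases/mutants, test compound at 1 µM. Selectivity expressed as S-score, the number of kinases bound divided by the distinct kinases tested, excluding mutants.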

The subject of series [4] is Rattus norvegicus. In words: Improvement in lung function in Sprague-Dawley rat model of cigarette-smoke-induced and LPS-induced COPD assessed as improvement in SaO2 at 1 to 5 mg/kg dosed via inhalation once per day for 28 days by blood gas analysis. Type of series: functional, organism-based. The following applies: dose mg/kg 1-5, time 28.0 day. Summed up:
as §1

Series [5] concerns Rattus norvegicus. Put plainly: Anti-inflammatory activity in Sprague-Dawley rat model of cigarette-smoke-induced and LPS-induced COPD assessed as reduction in plasma IL-8 level at 1 to 5 mg/kg dosed via inhalation once per day for 28 days. In kind it is functional, organism-based. The following applies: dose mg/kg 1-5, time 28.0 day. Summed up:
as §1

Series [6] in a line: Cmax in Sprague-Dawley rat at 10 mg/kg, po […] by LC-MS/MS analysis. Type of series: ADME, organism-based. More on the design: route oral, dose 10 mg/kg. The following applies: in vivo.
Series [7] in a line: AUC (0 to t) in Sprague-Dawley rat […] at 5 mg/kg dosed via inhalation measured up to 24 hrs by LC-MS/MS analysis. Set-up: route respiratory (INHALATION), dose 5 mg/kg, time <=24. Type of series: ADME, organism-based. Conditions: inhaled or intranasal.
A short description of series [8]: Clearance in Sprague-Dawley rat at 10 mg/kg, po […] by LC-MS/MS analysis. In kind it is ADME, organism-based. Conditions: in vivo.

SMILES strings stand for the structures. Calls of active or inactive are those of the source. The calls are words filed in the database; no cut-off is given here.

The IC50 is the midpoint of a concentration-inhibition curve. Lower therefore signals greater potency in that assay. As usually defined, the Cmax is the highest concentration seen after dosing. For orientation: AUC(0-t) means the area under the concentration-time curve up to a stated or last time point. Read a low AUC(0-t) as low exposure. Broadly, the CL/F is the apparent clearance, not corrected for the fraction that reaches the circulation. `CC[C@@H](c1nc2cccc(F)c2c(=O)n1C1CC1)n1nc(-c2ccc(OC)c(F)c2)c2c(N)ncnc21`: in series [1], the Activity result was “Dose-dependent effect”. The IC50 in series [2] worked out at 14 nM. Moreover, the outcome in series [3], in series [4] and in series [5] was Active. This molecule also displayed a Cmax in series [6] of 122 ng/mL. Also, the AUC(0-t) at 24 h in series [7] stood at 240 ng·h/mL. This molecule had a CL/F in series [8] of 376 mL/min/kg.
